Test results taken from ChEMBL document CHEMBL1145516, “Structure-activity relationships for interaction with multidrug resistance protein 2 (ABCC2/MRP2): the role of torsion angle for a series of biphenyl-substituted heterocycles” (Drug Metab Dispos, 2007).

Legend:
Caco-2 [1] = test: Ratio of permeability from basolateral to apical side over apical to basolateral side of human Caco-2 cell membrane at 10 uM; type: ADME, cell-based; conditions: caco-2, 10 µM
Procedure, shortened: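 Caco-2 monolayers seeded at 1x10^5 cells/cm2, grown 21-25 days, TEER >600 Ohm/cm2. Compound at 10 µM in HBSS pH 7.4 added to apical or basal donor side; 2 h at 37°C with shaking. Both sides sampled, quantified by LC/MS/MS.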

MRP2 = test: Permeability across dog MDCK cells expressing MRP2; type: ADME, cell-based, Canis lupus familiaris; conditions: read-out: permeability
Caco-2 [2] = test: Ratio of permeability from basolateral to apical side over apical to basolateral side of human Caco-2 cell membrane at 10 uM in presence of MRP2 inhibitor MK571; conditions: caco-2, 10 µM

| Ratio (Caco-2 [1]) | Papp (MRP2) [nm/s] | Ratio (Caco-2 [2]) | Structure (SMILES) |
| --- | --- | --- | --- |
| 1.35 | 30 |  | NC(=O)Nc1cn(-c2ccc(-c3ccc(O)cc3)c(F)c2)nc1C(N)=O |
| 26.02 | 30 | 2.53 | Cc1cc(O)ccc1-c1ccc(-n2cc(NC(N)=O)c(C(N)=O)n2)cc1C |
